# Activity calls are given as the source filed them. The rule behind the calls is not given here.
# Experiments:
# Human alphaherpesvirus 1 [1] = experiment: Antiviral activity against Herpes simplex virus 1 KOS infected in human HELF cells assessed as reduction in virus-induced cytopathogenicity incubated for 7 days by microscopic analysis; assay type: functional, organism-based; conditions: strain KOS
# HeLa = experiment: Antiproliferative activity against human HeLa cells assessed as reduction in cell viability incubated for 72 hrs by MTT assay; assay type: functional, cell-based
# How it was run: (§1)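 Cells (ATCC) grown in DMEM with 10 FBS, penicillin/streptomycin, 2 mM glutamine, 37 °C, 5 CO2. 5000 cells/well seeded; after 24 h, freshly prepared dilutions at five concentrations (0.01–100 μM) added for 72 h. MTT read-out; absorbance converted to percentage growth by NIH formulas. Two experiments in quadruplicate; IC50 by linear regression.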
# Influenza A virus H3N2 [2] = experiment: Antiviral activity against Influenza A virus (A/HK/7/87(H3N2)) infected in dog MDCK cells assessed as reduction in virus-induced cytopathogenicity incubated for 7 days by microscopic analysis; assay type: functional, organism-based; conditions: A/Hong Kong/7/1987(H3N2)
# Reovirus sp. = experiment: Antiviral activity against Reovirus infected in vero cells assessed as reduction in virus-induced cytopathogenicity incubated for 7 days by microscopic analysis; assay type: functional, organism-based
# HepG2 = experiment: Antiproliferative activity against human HepG2 cells assessed as reduction in cell viability incubated for 72 hrs by MTT assay; assay type: functional, cell-based; conditions: HepG2, 72 h; how it was run: as §1
# Human alphaherpesvirus 2 = experiment: Antiviral activity against Herpes simplex virus 2 G infected in human HELF cells assessed as reduction in virus-induced cytopathogenicity incubated for 7 days by microscopic analysis; assay type: functional, organism-based
# Coxsackievirus B4 = experiment: Antiviral activity against Human coxsackievirus B4 infected in vero cells assessed as reduction in virus-induced cytopathogenicity incubated for 7 days by microscopic analysis; assay type: functional, organism-based
# Human coronavirus 229E = experiment: Antiviral activity against Human coronavirus 229E infected in human HELF cells assessed as reduction in virus-induced cytopathogenicity incubated for 7 days by microscopic analysis; assay type: functional, organism-based
# CFPAC-1 = experiment: Antiproliferative activity against human CFPAC-1 cells assessed as reduction in cell viability incubated for 72 hrs by MTT assay; assay type: functional, cell-based; conditions: Homo sapiens, CFPAC-1, 72 h; read-out: IC50; how it was run: as §1
# Influenza A virus [3] = experiment: Antiviral activity against Influenza A virus (A/Ned/378/05(H1N1)) infected in dog MDCK cells assessed as reduction in virus-induced cytopathogenicity incubated for 7 days by MTS assay; assay type: functional, organism-based
# MCF7 = experiment: Antiproliferative activity against human MCF7 cells assessed as reduction in cell viability incubated for 72 hrs by MTT assay; assay type: functional, cell-based; conditions: MCF7, 72 h; how it was run: as §1
# Influenza A virus [4] = experiment: Antiviral activity against Influenza A virus (A/Ned/378/05(H1N1)) infected in dog MDCK cells assessed as reduction in virus-induced cytopathogenicity incubated for 7 days by microscopic analysis; assay type: functional, organism-based
# Human alphaherpesvirus 3 [5] = experiment: Antiviral activity against thymidine kinase deficient Varicella zoster virus infected in human HELF cells assessed as reduction in virus-induced cytopathogenicity incubated for 7 days by Giemsa staining based microscopic analysis; assay type: functional, organism-based; conditions: Human alphaherpesvirus 3, HELF, 168 h
# Human alphaherpesvirus 1 [6] = experiment: Antiviral activity against Herpes simplex virus 1 TK-KOS-ACV infected in human HELF cells assessed as reduction in virus-induced cytopathogenicity incubated for 7 days by microscopic analysis; assay type: functional, organism-based
# Sindbis virus = experiment: Antiviral activity against Sindbis virus infected in vero cells assessed as reduction in virus-induced cytopathogenicity incubated for 7 days by microscopic analysis; assay type: functional, organism-based
# Human alphaherpesvirus 3 [7] = experiment: Antiviral activity against thymidine kinase positive Varicella zoster virus infected in human HELF cells assessed as reduction in virus-induced cytopathogenicity incubated for 7 days by Giemsa staining based microscopic analysis; assay type: functional, organism-based; conditions: Human alphaherpesvirus 3, HELF, 168 h
# Cytomegalovirus [8] = experiment: Antiviral activity against Cytomegalovirus Davis infected in human HELF cells assessed as reduction in virus-induced cytopathogenicity incubated for 7 days by Giemsa staining based microscopic analysis; assay type: functional, organism-based; conditions: Human betaherpesvirus 5, Davis, 168 h
# How it was run: (§2)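 Confluent HEL fibroblasts infected with CMV (Davis or AD-169) at 100 PFU/well for 2 h. Residual virus removed, then medium with graded compound concentrations added (duplicate). Incubated 7 days at 37 °C. Cytopathogenicity scored microscopically after ethanol fixation and Giemsa staining. EC50 read from plots of % cytopathogenicity versus concentration.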
# SW-620 = experiment: Antiproliferative activity against human SW620 cells assessed as reduction in cell viability incubated for 72 hrs by MTT assay; assay type: functional, cell-based; conditions: SW-620, 72 h; how it was run: as §1
# HCT-116 = experiment: Antiproliferative activity against human HCT116cells assessed as reduction in cell viability incubated for 72 hrs by MTT assay; assay type: functional, cell-based; conditions: HCT-116, 72 h; how it was run: as §1
# A549 = experiment: Antiproliferative activity against human A549 cells assessed as reduction in cell viability incubated for 72 hrs by MTT assay; assay type: functional, cell-based; conditions: A549, 72 h; how it was run: as §1
# Influenza A virus H3N2 [9] = experiment: Antiviral activity against Influenza A virus (A/HK/7/87(H3N2)) infected in dog MDCK cells assessed as reduction in virus-induced cytopathogenicity incubated for 7 days by MTS assay; assay type: functional, organism-based; conditions: A/Hong Kong/7/1987(H3N2)
# Cytomegalovirus [10] = experiment: Antiviral activity against Cytomegalovirus AD169 infected in human HELF cells assessed as reduction in virus-induced cytopathogenicity incubated for 7 days by Giemsa staining based microscopic analysis; assay type: functional, organism-based; conditions: Human betaherpesvirus 5, AD169, HELF, 168 h; how it was run: as §2
# Influenza B virus [11] = experiment: Antiviral activity against Influenza B virus (B/Ned/537/05) infected in dog MDCK cells assessed as reduction in virus-induced cytopathogenicity incubated for 7 days by MTS assay; assay type: functional, organism-based
# [12] = Cytotoxicity against human HELF cells assessed as reduction in cell viability incubated for 3 days by coulter counter method; assay type: cell-based; conditions: 72 h
# How it was run: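 HEL cells seeded at 5 x 10^3/well and allowed to proliferate 24 h, then exposed to graded compound concentrations for 3 days at 37 °C. Cell number counted with a Coulter counter.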
# [13] = Cytotoxicity against human HELF cells assessed as minimum cytotoxic concentration by observing alteration in cell morphology incubated for 3 days by microscopic analysis; assay type: cell-based; conditions: for MCC at 72 h: HELF cells
# How it was run: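 Read-out is the minimum cytotoxic concentration (MCC): the lowest compound concentration giving a microscopically detectable change in cell morphology. Measured on confluent human embryonic lung (HEL) fibroblast cultures exposed to a range of compound concentrations.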
# Human adenovirus 2 = experiment: Antiviral activity against Human adenovirus 2 infected in human HELF cells assessed as reduction in virus-induced cytopathogenicity incubated for 7 days by microscopic analysis; assay type: functional, organism-based
# Influenza B virus [14] = experiment: Antiviral activity against Influenza B virus (B/Ned/537/05) infected in dog MDCK cells assessed as reduction in virus-induced cytopathogenicity incubated for 7 days by microscopic analysis; assay type: functional, organism-based
# HFF = experiment: Cytotoxicity against human HFF cells assessed as reduction in cell viability incubated for 72 hrs by MTT assay; assay type: cell-based; how it was run: as §1
SMILES,Activity (Human alphaherpesvirus 1 [1]),IC50 (HeLa) [µM],Activity (Influenza A virus H3N2 [2]),Activity (Reovirus sp.),IC50 (HepG2) [µM],Activity (Human alphaherpesvirus 2),Activity (Coxsackievirus B4),Activity (Human coronavirus 229E),IC50 (CFPAC-1) [µM],Activity (Influenza A virus [3]),IC50 (MCF7) [µM],Activity (Influenza A virus [4]),EC50 (Human alphaherpesvirus 3 [5]) [µM],Activity (Human alphaherpesvirus 1 [6]),Activity (Sindbis virus),EC50 (Human alphaherpesvirus 3 [7]) [µM],EC50 (Cytomegalovirus [8]) [µM],IC50 (SW-620) [µM],IC50 (HCT-116) [µM],CC50 [12] [µM],also measured
CC(C)(C)c1cn(C/C=C2\OC(=O)C(OCc3ccccc3)=C2OCc2ccccc2)nn1,inactive,> 100,inactive,inactive,62.2,inactive,inactive,inactive,> 100,inactive,4.93,inactive,10,inactive,inactive,11.7,5.2,20.7,47.3,55.5,IC50 (A549): 5.25 µM; Activity (Influenza A virus H3N2 [9]): inactive; EC50 (Cytomegalovirus [10]): 8.94 µM; Activity (Influenza B virus [11]): inactive; MCC at 72 h [13]: 100 µM; Activity (Human adenovirus 2): inactive; Activity (Influenza B virus [14]): inactive; IC50 (HFF): 49.9 µM
COc1ccc(-c2cn(C/C=C3\OC(=O)C(OCc4ccccc4)=C3OCc3ccccc3)nn2)cc1,inactive,> 100,inactive,inactive,> 100,inactive,inactive,inactive,> 100,inactive,39.1,inactive,> 100,inactive,inactive,> 100,5.74,> 100,> 100,> 100,IC50 (A549): > 100 µM; Activity (Influenza A virus H3N2 [9]): inactive; EC50 (Cytomegalovirus [10]): 20 µM; Activity (Influenza B virus [11]): inactive; MCC at 72 h [13]: > 100 µM; Activity (Human adenovirus 2): inactive; Activity (Influenza B virus [14]): inactive; IC50 (HFF): > 100 µM
COc1ccccc1-c1cn(C/C=C2\OC(=O)C(OCc3ccccc3)=C2OCc2ccccc2)nn1,inactive,> 100,inactive,inactive,> 100,inactive,inactive,inactive,> 100,inactive,> 100,inactive,> 20,inactive,inactive,> 100,10.8,> 100,> 100,4.29,IC50 (A549): > 100 µM; Activity (Influenza A virus H3N2 [9]): inactive; EC50 (Cytomegalovirus [10]): > 100 µM; Activity (Influenza B virus [11]): inactive; MCC at 72 h [13]: 100 µM; Activity (Human adenovirus 2): inactive; Activity (Influenza B virus [14]): inactive; IC50 (HFF): > 100 µM
O=c1[nH]c(=O)n([C@H]2C[C@H](O)[C@@H](CO)O2)cc1/C=C/Br [BRIVUDINE],–,–,–,–,–,–,–,–,–,–,–,–,0.0066,–,–,18.4,–,–,–,179,"EC50 (Human alphaherpesvirus 2; Human alphaherpesvirus 2, G, 168 h): > 250 µM; MCC ([13]; 72 h): 250 to 300 µM"
